Test results reported in ChEMBL document CHEMBL1821569, “Synthesis of novel 1,2,5-trisubstituted benzimidazoles as potential antitumor agents” (2011).

Tested on: HOP-92
Assay: Antitumor activity against human HOP92 cells after 48 hrs by SRB assay
Assay type: functional
Details: HOP-92, 48 h
Summary of the method: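 NCI 60-cell-line secondary screen. Cells were exposed continuously to drug for 48 h at five concentration levels (100, 10, 1.0, 0.1 and 0.01). Growth was estimated by sulforhodamine B protein staining. GI50 is the concentration giving a 50% reduction in net protein increase versus untreated control cells over the incubation. TGI (total growth inhibition) and LC50 (50% cell kill) were also derived.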

Q: What does the source list for `COC(=O)c1ccc2c(c1)nc(-c1ccc(Cl)cc1)n2-c1cc(C(C)(C)C)[nH]n1`?
A: GI50: 1150 nM; TGI: 8.02 µM; CC50 (read-out: LC50 (the source's name)): > 100 µM
